Screening data as filed in PubChem BioAssay.
STAT1 blocker: STAT1 signaling inhibition | NIH 3T3 STAT1-luciferase reporter, IFN-gamma, luminescence | inhibition, % at 5.5 µM | 200,000 tested, 0.35% active | AID 920;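 active = inhibition above a set limit, the mean inhibition across all tested compounds plus 3 SD, cut at about 34% in these data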
STAT3 inh-1: inhibitors of IL-6 induced STAT3 signaling; U3A cells, IL-6 STAT3-luciferase reporter, luminescence; host cell line lacks STAT1; inhibition, % at 5.5 µM; 190,000 tested, 0.89% active; AID 862;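 active = inhibition above the mean inhibition across all screened compounds plus 3 SD, cut at about 44% in these data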
HSV replic up: HSV replication enhancement. HSV replication augmentation in cells, fold increase. maximum fold increase. 220,000 tested, 0.005% active; in the data active = maximum fold increase above about 1.5; inconclusive = no clear call, values can overlap the other calls; tested in PC3 cells
STAT3 activator: increases IL-6 driven STAT3 reporter signal. U3A cells, IL-6 STAT3-luciferase reporter, luminescence; 100% = signal with IL-6 EC80 alone. activation (% of control), % at 5.6 µM. 190,000 tested, 0.91% active;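 active = activation above the screen-wide mean of compound activation plus 3 SD, cut at about 130% in these data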
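Test system: Human STAT1-deficient U3A cells with stable STAT3-luciferase reporter | Also added: Interleukin-6, 33 ng/mL | Timing: Compound pre-incubation 1 h before IL-6, then 6 h stimulation at 37 °C | Technique: Luciferase reporter luminescence | Read-out: Percent of IL-6-only median luminescence | Benchmarks: IL-6-only wells as 100% reference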
STAT1 act: activators of IFN-gamma induced STAT1 signaling; NIH 3T3 STAT1-luciferase reporter, luminescence; 100% = IFN-gamma alone, no compound; activation (% of control), % at 5.5 µM; 200,000 tested, 2.6% active;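 active = activation above the screen-wide mean activation plus 3 SD, cut at about 130% in these data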
KCC2 mod: modulates chloride dependent transport by human KCC2. Q9H2X9. KCC2 cells, thallium flux FluoZin-2 fluorescence. B-score of Tl+ flux slope (higher = more flux/activation; lower = inhibition) at 10 µM. 190,000 tested, 2.2% active. AID 1456;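 active = thallium flux slope and its plate-corrected score both differing from the plate sample mean at a set confidence after two filtering rounds, in either direction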;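 note: slope of fluorescence scaled to starting intensity during 10 to 20 s after thallium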
STAT3 inh-2: confirmation of STAT3 signaling inhibitors; shares compounds with STAT3 inh-1; U3A cells, IL-6 STAT3 luciferase reporter, luminescence; cell line lacks STAT1; inhibition, % at 5.7 µM; 1,200 tested, 45% active; AID 1265;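 active = inhibition above the hit cutoff computed for the primary STAT3 screen, cut at about 44% in these data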
NFkB inh STAT3ct: inhibits NF-kappaB, counter-screen to STAT3 inhibitors. shares compounds with STAT3 inh-1. HEK293T NF-kB luciferase reporter, TNF-alpha induced. inhibition, % at 5.7 µM. 1,200 tested, 36% active. AID 1308;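 active = inhibition above the mean of solvent-only control wells plus 3 SD, cutoff set per campaign, cut at about 13% in these data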
STAT1 inh STAT3c: counter-screen for STAT3 inhibitors: STAT1 inhibition. shares compounds with STAT3 inh-1. NIH 3T3 STAT1-luciferase reporter, IFN-gamma induced, luminescence. inhibition, % at 5.7 µM. 1,200 tested, 27% active. AID 1317;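 active = inhibition above the mean plus 3 SD of solvent-only control wells, limit set per screening run, cut at about 16% in these data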
Large screens that a line does not name were inactive (follow-up assays come after a bar, where shown). This is a sample that favours compounds with a hit; in the whole collection about 5.5% have one here.

Cc1cc(/C=N/NC(=O)c2cccs2)c(C)n1-c1ccccc1	STAT3 inh-1 68 | STAT3 inh-2 inactive | NFkB inh STAT3ct 27 | STAT1 inh STAT3c inactive
CC1Cc2cc(-c3csc(NC(=O)Cc4ccccc4)n3)ccc2N1S(C)(=O)=O (stereo unspecified)	STAT3 inh-1 66 | STAT3 inh-2 53 | NFkB inh STAT3ct 13 | STAT1 inh STAT3c inactive
COc1cccc(/C=N/NC(=O)C(C)Cn2cnc3ccccc32)c1 (stereo unspecified)	none (no result: STAT1 blocker, STAT3 inh-1, STAT3 activator, STAT1 act)
Cc1cc(CNC(=O)c2cccc([N+](=O)[O-])c2C)c2ccccc2n1	STAT3 inh-1 51 (no result: HSV replic up) | STAT3 inh-2 54 | NFkB inh STAT3ct 14 | STAT1 inh STAT3c 22
COc1ccc(OC)c(/C=N/N=C(\N)c2nonc2N)c1	none (no result: STAT1 blocker, STAT3 inh-1, STAT3 activator, STAT1 act)
Cc1nnc(N2CCN(c3ccccc3)CC2)c2nn(-c3ccccc3F)c(C)c12	none (no result: HSV replic up, KCC2 mod)
COC(=O)c1c(C)n(-c2ccc(C)cc2)c2ccc(O)cc12	none (no result: KCC2 mod)
CC(=O)CSc1ncnc2sc3c(c12)CCCC3	none
O=S(=O)(Nc1ccc(-c2nc3cccnc3s2)cc1)c1cccs1	none
Cc1nc(-c2ccc(C(=O)Nc3ccc(F)cc3)cc2)cs1	STAT3 inh-1 52 | STAT3 inh-2 57 | NFkB inh STAT3ct inactive | STAT1 inh STAT3c inactive
O=C1N[C@@H](Cc2cn(S(=O)(=O)c3c(F)c(F)c(F)c(F)c3F)c3ccccc23)C(=O)N[C@H]1Cc1ccccc1	none (no result: STAT1 blocker, STAT3 inh-1, STAT3 activator, STAT1 act, KCC2 mod)
Cc1c(C(=O)OCC(=O)NCC2CCCO2)cccc1[N+](=O)[O-] (stereo unspecified)	none
Cc1ccc(OCCN2CCN(C(=O)CCC(=O)Nc3nnc(C(C)C)s3)CC2)cc1	STAT3 inh-1 50 (no result: KCC2 mod) | STAT3 inh-2 inactive | NFkB inh STAT3ct inactive | STAT1 inh STAT3c inactive
CC[n+]1c(/C=C2\Sc3ccccc3N2C)ccc2cccc(C)c21	STAT3 inh-1 84 (no result: HSV replic up) | STAT3 inh-2 80 | NFkB inh STAT3ct 31 | STAT1 inh STAT3c inactive
CCc1ccc(NC(=O)c2cc(C)on2)cc1	STAT3 inh-1 49 | STAT3 inh-2 inactive | NFkB inh STAT3ct inactive | STAT1 inh STAT3c inactive
COc1ccc(/C(N)=N/OC(=O)COc2ccccc2Cl)cc1	none (no result: HSV replic up)
OCc1ccc(O)c2ncccc12	none
CCOc1ccccc1OCCCOc1ccc(C)cc1Br	none (no result: HSV replic up)
COc1ccc(CN2CCNC(=O)C2CC(=O)NCCC2=CCCCC2)cc1OC (stereo unspecified)	none
O=c1cc(O)nc(SCc2ccccc2)n1-c1ccc(Cl)cc1	none
O=C(NC1=NC2CCCCC2N1)c1ccccc1 (stereo unspecified)	STAT3 inh-1 49 (no result: KCC2 mod) | STAT3 inh-2 inactive | NFkB inh STAT3ct inactive | STAT1 inh STAT3c inactive
CCCCCc1ccc(OCCCC[n+]2cccc(C)c2)c(CCCCC)c1	STAT3 inh-1 58 | STAT3 inh-2 48 | NFkB inh STAT3ct inactive | STAT1 inh STAT3c 26
N#Cc1cccc(NC(=S)Nc2ccccc2)c1	none
COc1ccc(OCC(=O)Nc2cccc(OC)c2)cc1	none
O=C(Nc1nonc1NC(=O)c1cccs1)c1cccs1	STAT3 inh-1 43.6 | STAT3 inh-2 46.9 | NFkB inh STAT3ct 13.3 | STAT1 inh STAT3c inactive
NC(=O)c1ccccc1N/C=C/C(=O)c1ccc(Cl)cc1	STAT3 inh-1 60 | STAT3 inh-2 inactive | NFkB inh STAT3ct inactive | STAT1 inh STAT3c inactive
CCCCC(=O)NC(=O)NC(c1ccccc1)c1ccccc1	none (no result: STAT1 blocker, STAT3 inh-1, STAT3 activator, STAT1 act, KCC2 mod)
CC[n+]1c(C=C2C=C(C)OC(C)=C2)sc2ccccc21	STAT3 inh-1 84.1 (no result: HSV replic up) | STAT3 inh-2 85.2 | NFkB inh STAT3ct 26.6 | STAT1 inh STAT3c inactive
COc1ccc(CC(=O)Nc2cccc(S(=O)(=O)N3CCCCCC3)c2)cc1OC	STAT3 inh-1 74 | STAT3 inh-2 75 | NFkB inh STAT3ct 27 | STAT1 inh STAT3c 19
CC[C@@H]1C=C(C)C[C@H](C)C[C@H](OC)[C@H]2O[C@@](O)(C(=O)C(=O)N3CCCC[C@H]3C(=O)O[C@H](/C(C)=C/[C@@H]3CC[C@@H](O)[C@H](OC)C3)[C@H](C)[C@@H](O)CC1=O)[C@H](C)C[C@@H]2OC	none
N#CCC(=N)N1CCN(c2ccc(F)cc2)CC1	none
Cc1cc(N2CCCCC2)nc(N2CCCCC2)n1	none
CCN1/C(=C/c2ccc3cc(C)ccc3[n+]2CC)Sc2ccccc21	STAT3 inh-1 91 (no result: HSV replic up) | STAT3 inh-2 88 | NFkB inh STAT3ct 37 | STAT1 inh STAT3c 21
CCCn1nnc(NC(=O)c2cc3ccccc3o2)n1	none
CC(C)(C)C(=O)COC(=O)c1ccccc1O	none
O=C(Cn1cnc2ccccc21)Nc1ccc(SC(F)F)cc1	STAT3 inh-1 73.1 | STAT3 inh-2 65.4 | NFkB inh STAT3ct 21.4 | STAT1 inh STAT3c inactive
COc1ccc2nc3c(cc2c1)c(NC(=O)c1cccs1)nn3CC(C)C	STAT3 inh-1 58.9 (no result: HSV replic up) | STAT3 inh-2 54.3 | NFkB inh STAT3ct inactive | STAT1 inh STAT3c inactive
COC(CNC(=O)C1CCCN(S(=O)(=O)c2c(C)noc2/C=C/c2cccs2)C1)OC (stereo unspecified)	none
O=C(Nc1cccc(O)c1)c1noc2c1CCc1ccccc1-2	STAT3 inh-1 83.4 | STAT3 inh-2 59.9 | NFkB inh STAT3ct inactive | STAT1 inh STAT3c inactive
CC1CCN(S(=O)(=O)c2ccc(S(=O)(=O)NCC3COCCO3)cc2)CC1 (stereo unspecified)	none (no result: KCC2 mod)
c1ccc(Cc2nnc3n2CCCCC3)cc1	none
Cc1cc(C)nc(Nc2n[nH]c(-c3ccc(C(C)(C)C)cc3)n2)n1	STAT3 inh-1 47 | STAT3 inh-2 inactive | NFkB inh STAT3ct inactive | STAT1 inh STAT3c inactive
Nc1nc2c(Cl)ccc(Cl)c2s1	STAT3 inh-1 45.6 | STAT3 inh-2 inactive | NFkB inh STAT3ct inactive | STAT1 inh STAT3c inactive
O=C(Nc1ccc(Br)cc1)c1ccc(CSC2=NCCS2)cc1	STAT3 inh-1 56 | STAT3 inh-2 inactive | NFkB inh STAT3ct inactive | STAT1 inh STAT3c inactive
Cc1cc(C)n(-c2ccc(C(=O)Nc3ccc(S(=O)(=O)NCc4ccco4)cc3)cc2)n1	STAT3 inh-1 74.6 (no result: KCC2 mod) | STAT3 inh-2 56.0 | NFkB inh STAT3ct 17.2 | STAT1 inh STAT3c 19.3
CCN(CC)c1ccc(Nc2nc(N3CCOCC3)c3ccccc3n2)cc1	STAT3 inh-1 49.2 | STAT3 inh-2 inactive | NFkB inh STAT3ct inactive | STAT1 inh STAT3c inactive
COc1cccc(NC(=O)COC(=O)CCS(=O)(=O)c2ccc(C)cc2)c1	none
O=C(CN1CCN(Cc2ccccc2)CC1)Nc1ccc(N2CCOCC2)cc1	none
